Measurements from different studies.
Protocols differ between the studies behind these lines.
Observed: cell growth or viability

Compound	cell line	assay	conditions	endpoint	value
Cc1nc(Nc2ncc(C(=O)Nc3c(C)cccc3Cl)s2)cc(N2CC[C@H](O)C2)n1	P3HR-1	ATP luminescence	10 µM, 72 h	inhibition	51%
C=C(NC(=O)C(=C)NC(=O)c1csc(C2=N[C@@H]3c4csc(n4)[C@H]4NC(=O)c5csc(n5)[C@H]([C@](C)(O)[C@@H](C)O)NC(=O)[C@H]5CSC(=N5)/C(=C/C)NC(=O)[C@H]([C@@H](C)O)NC(=O)c5csc(n5)[C@]3(CC2)NC(=O)[C@H](C)NC(=O)C(=C)NC(=O)[C@H](C)NC(=O)[C@H]([C@@H](C)CC)N[C@@H]2C=Cc3c([C@H](C)O)cc(nc3[C@H]2O)C(=O)O[C@@H]4C)n1)C(N)=O	NCI-H1792			EC50	3.2 µM
CCOc1ccc(C(=O)CC(SCc2ccc(Cl)cc2)C(=O)OC)cc1 (stereo not drawn)	U2OS	MTT	48 h	EC50	15.7 µM
Cc1nc(NC(=O)N2CCC[C@H]2C(N)=O)sc1-c1ccnc(C(C)(C)C(F)(F)F)c1	Detroit 562	ATP luminescence	5 days	EC50	29.4 µM
CCOc1cccc(C(=O)CC(SCc2cccc(Br)c2)C(=O)O)c1 (stereo not drawn)	U2OS	MTT	48 h	EC50	98 µM
N#CSCCCCOc1ccc2c(-c3ccccc3)cc(=O)oc2c1	HeLa	SRB		GI50	25 µM
CCOc1ccc(-c2cc(C(=O)O)c(-c3ccc(Cl)cc3)o2)cc1	SK-MEL-2	MTT	48 h	EC50	72 µM
CCC(=CCc1c(O)cc2c(c1O)C(=O)CC(c1ccc(O)cc1)O2)CC (stereo in doubt)	HeLa	MTT	6.25 µM, 48 h	inhibition	9.54%
O=c1[nH]cc(F)c(=O)[nH]1	HeLa	SRB		GI50	4.4 µM
CCC(=CCc1c(O)cc2c(c1O)C(=O)C[C@@H](c1ccccc1O)O2)CC	HeLa	MTT	15 µM, 48 h	inhibition	0.607%
CCOc1ccc(C(=O)CC(SCc2ccc(Cl)cc2)C(=O)O)cc1 (stereo not drawn)	U2OS	MTT	48 h	EC50	130 µM
Cc1cc(=O)oc2cc(OCCCCSC#N)ccc12	HeLa	SRB		GI50	1.9 µM
